Experimental data of several laboratories.
Protocols differ between the studies behind these lines.
Organism: Plasmodium falciparum
Observed: parasite growth

| SMILES | technique | strain | time | notes | quantity | value |
| --- | --- | --- | --- | --- | --- | --- |
| N=C(CC(O)c1cc2c(F)cc(F)cc2c2cc(C(F)(F)F)ccc12)Nc1cc(F)c(F)c(F)c1 (stereo not shown) | ELISA | 3D7 | 72 h | blood stage | IC50 | 0.0087 µM |
| COc1cc(/C=C2\CC/C(=C\c3ccc(O)c(OC)c3)C2=O)ccc1O |  | K1 |  | drug-resistant strain, blood stage | EC50 | 1.47 µM |
| CC(=O)[C@@]1(O)[C@H](O)C[C@H]2[C@@H]3CCC4=CC(=O)CC[C@]4(C)[C@H]3CC[C@@]21C |  | DD2 |  | drug-resistant strain, blood stage | IC50 | 0.617 µM |
| N=C(CC(O)c1cc2c(F)cc(F)cc2c2cc(C(F)(F)F)ccc12)Nc1ccc(-c2ccc(F)cc2)cc1 (stereo not shown) | ELISA | 3D7 | 72 h | blood stage | IC50 | 0.0081 µM |
| C[C@@H]1CC[C@H]2[C@@H](C)C(=O)O[C@@H]3O[C@@]4(C)CC[C@@H]1[C@]32OO4 |  | NF54 |  | blood stage | IC50 | 0.0112 µM |
| CCN1CCN(Cc2ccc(Nc3nc4ccc(Oc5ccnc(NC(=O)C6CCN(C)CC6)c5)cc4n3C)cc2C(F)(F)F)CC1 | flow cytometry | DD2 | 72 h | blood stage | IC50 | 0.0557 µM |
| c1cc([C@H]2CC[C@]3(CC2)OO[C@]2(O3)C3CC4CC(C3)CC2C4)ccc1OCCN1CCOCC1 |  | W2 |  | drug-resistant strain, blood stage | IC50 | 0.011 µM |
| CCN(CC)CCCC(C)Nc1ccnc2cc(Cl)ccc12 (stereo not shown) |  | K1 |  | drug-resistant strain | IC50 | 0.0912 µM |
| N=C(CC(O)c1cc2c(F)cc(F)cc2c2cc(C(F)(F)F)ccc12)Nc1ccc(N2CCC(F)(F)CC2)cc1 (stereo not shown) | ELISA | 3D7 DD2 |  | blood stage | IC50 | ~0.032 µM |
| CO[C@H]1/C=C/O[C@@]2(C)Oc3c(C)c(O)c4c(O)c(c(/C=N/N5CCN(C)CC5)c(O)c4c3C2=O)NC(=O)/C(C)=C\C=C\[C@H](C)[C@H](O)[C@@H](C)[C@@H](O)[C@@H](C)[C@H](OC(C)=O)[C@@H]1C |  | K1 |  | drug-resistant strain, blood stage | IC50 | 0.033 µM |
| CC(C)(C)CNC(=N)CC(O)c1cc2c(F)cc(F)cc2c2cc(C(F)(F)F)ccc12 (stereo not shown) | ELISA | 3D7 | 72 h | blood stage | IC50 | 6.02 µM |
| COc1cc(/C=C/C(=O)C(=Cc2ccccc2)C(=O)/C=C/c2ccc(O)c(OC)c2)ccc1O |  | K1 |  | drug-resistant strain, blood stage | EC50 | 17.1 µM |
| CCCCCCCCNC(C)C(O)c1ccc(SC(C)C)cc1 (stereo not shown) |  | DD2 |  | drug-resistant strain, blood stage | IC50 | 0.0625 µM |
| COc1cc(/C=C/C(=O)C(=Cc2ccc(O)cc2)C(=O)/C=C/c2ccc(O)c(OC)c2)ccc1O |  | K1 |  | drug-resistant strain, blood stage | EC50 | 13.3 µM |
| CCCCN(CCCC)C(=N)CC(O)c1cc2c(F)cc(F)cc2c2cc(C(F)(F)F)ccc12 (stereo not shown) | ELISA | 3D7 | 72 h | blood stage | IC50 | 1.11 µM |
| COc1cc(/C=C/C(=O)/C=C/c2ccc(O)c(OC)c2)ccc1O |  | K1 |  | drug-resistant strain, blood stage | EC50 | 2.53 µM |
| N=C(CC(O)c1cc2c(F)cc(F)cc2c2cc(C(F)(F)F)ccc12)NCc1ccc(F)cc1 (stereo not shown) | ELISA | 3D7 DD2 |  | blood stage | IC50 | > 0.1 µM |
| N=C(N)N/N=C/c1c(Cl)cccc1Cl |  | K1 |  | drug-resistant strain, blood stage | IC50 | 0.931 µM |
| COc1cc(/C=C2\CCC/C(=C\c3ccc(O)c(OC)c3)C2=O)ccc1O |  | K1 |  | drug-resistant strain, blood stage | EC50 | 1.3 µM |
